Screening results as filed in PubChem BioAssay.
This is a sample that favours compounds with a hit; in the whole collection about 27% have one here.
CYP2C9 activ: human CYP2C9 activators, primary screen, biochemical, luminescence; Cytochrome P450 2C9 (Homo sapiens), P11712; recombinant CYP2C9, luciferin-H conversion; stronger effect = higher value; factor 1 = untreated enzyme, 0 = blocked; activation factor at 5 µM; 96,000 compounds, 1.4% hits; AID 1024, 2008;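 active = activation factor of 2 or more for CYP2C9 at a 5 µM dose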;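 also: 0 = sulfaphenazole-blocked wells and 1 = vehicle-only wells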
Rev-RRE block: HIV-1 Rev-RRE binding inhibitors, primary screen, biochemical, FRET, protein-RNA interaction; P05866; Rev peptide-RRE RNA binding; inhibition, % at 8 µM; 97,000 compounds, 0.79% hits; AID 704, 2007;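 active = inhibition above the screen-wide mean plus 3 SD, cut at about 35% in these data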;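 also: 0% = median DMSO wells and 100% = median Neomycin B control wells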
Target sequence (P05866 whole entry, looked up): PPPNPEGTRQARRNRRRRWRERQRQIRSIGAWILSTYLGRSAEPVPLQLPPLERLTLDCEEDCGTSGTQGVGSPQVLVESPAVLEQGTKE
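Test system: Cy5-tagged RRE RNA duplex with fluorescein-tagged Rev peptide | Read-out: % inhibition of FRET ratio versus controls | Probe or stimulus: Labelled Rev peptide | Incubation: 5 min RNA-compound premix plus 15 min binding step, 25 °C | Technique: FRET fluorescence readout | Benchmarks: DMSO low control, neomycin B high control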
CYP2C19 inh: blockers of cytochrome P450 2C19 activity – biochemical, luminescence, ADME assay, primary screen; P33261; CYP2C19 Supersomes, luciferin-H EGE luminescence, 30 min; inhibition, % at 5 µM; 96,000 compounds, 21% hits; AID 778, 2007;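 active = CYP2C19 inhibition above a set limit at 5 µM in the primary screen, cut at about 50% in these data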;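 also: plate controls were negative control wells for no effect and 2.5 mM tranylcypromine positive control for full effect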
Target sequence (P33261 whole entry, looked up): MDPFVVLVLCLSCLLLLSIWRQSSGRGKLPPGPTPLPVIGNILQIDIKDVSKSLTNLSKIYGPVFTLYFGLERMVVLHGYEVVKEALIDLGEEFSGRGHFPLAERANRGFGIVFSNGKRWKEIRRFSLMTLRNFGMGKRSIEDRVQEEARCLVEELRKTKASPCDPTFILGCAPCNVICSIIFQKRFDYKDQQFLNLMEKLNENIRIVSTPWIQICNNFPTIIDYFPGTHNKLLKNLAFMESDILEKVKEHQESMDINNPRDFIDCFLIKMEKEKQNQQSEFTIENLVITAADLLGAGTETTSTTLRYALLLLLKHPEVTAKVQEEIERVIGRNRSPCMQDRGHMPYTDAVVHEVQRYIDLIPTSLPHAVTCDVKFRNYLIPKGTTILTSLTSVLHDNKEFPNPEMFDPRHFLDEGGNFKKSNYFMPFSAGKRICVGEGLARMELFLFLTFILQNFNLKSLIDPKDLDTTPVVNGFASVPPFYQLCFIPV
CYP2C19 act: human CYP2C19 activators, primary screen, biochemical, luminescence | Cytochrome P450 2C19 (Homo sapiens), P33261 | recombinant CYP2C19, luciferin-H EGE luminescence; stronger effect = higher value; 0 = fully inhibited enzyme, 1 = untreated enzyme | activation factor at 5 µM | 96,000 tested, under 10 active | AID 1025, 2008;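 active = activation factor of at least 2 at 5 µM in the primary screen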;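 also: 0 = wells with 2.5 mM tranylcypromine and 1 = vehicle-only wells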
CYP2C9 inhib: blockers of cytochrome P450 2C9 activity – biochemical, luminescence, ADME assay, primary screen; P11712; CYP2C9 Supersomes, luciferin-H conversion; inhibition, % at 5 µM; 96,000 compounds, 20% hits; AID 777, 2007;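 active = blocking of liver enzyme CYP2C9 beyond about 50% at 5 µM, limit read from the data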
Cav32 inh: Cav3.2 calcium influx blockers – cell-based, Fluo-4 calcium fluorescence, FDSS, MLSMR library, primary screen | Cav3.2-expressing cells; stronger effect = lower value | B-score at 10 µM | 100,000 compounds, 4% hits | AID 449739, 2010;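 active = single-dose well whose peak fluorescence ratio is a statistical outlier from its plate by either plate-standardised score or position-corrected B-score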
The depositor's hits bear a star; · = no result given.

SMILES | CYP2C9 activ | Rev-RRE block | CYP2C19 inh | CYP2C19 act | CYP2C9 inhib | Cav32 inh
CCC1CCCCN1C(=O)COC(=O)c1cc2ccccc2cc1O (stereo unspecified) | 1.2 | · | 53* | 0.5 | -22 | -3.1
CCC(Sc1ccc2nnc(-c3ccc(F)cc3)n2n1)C(=O)OC (stereo unspecified) | 0.4 | 2 | 27 | 0.7 | 61* | 0.035
Cc1cc(-n2c(C)cc(C(=O)CSc3nc4ccccc4c(=O)n3Cc3ccco3)c2C)no1 | 1 | 1 | 2 | 1 | -5 | 0.034
CC(C)(C)c1ccc(C(=O)N/N=C/c2cccc(Cl)c2)cc1 | 0.6 | 6 | 76* | 0.2 | 36 | -2.5
CC(C)(C)C(=O)NCCc1nc(-c2ccccc2)no1 | · | · | · | · | · | 0.44
CCOC(=O)N1CCN(C(=O)C2CCN(Cc3nc(-c4ccccc4C)oc3C)CC2)CC1 | 1 | 8 | 28 | 0.7 | -3 | ·
Cc1noc(C)c1COC(=O)CCC(=O)c1ccc(F)cc1 | 0.9 | 0 | 30 | 0.7 | 11 | -0.38
COCCn1c(CN2CCN(c3cccc(Cl)c3)CC2)nc2c1c(=O)n(C)c(=O)n2C | 0.2 | -1 | 44 | 0.6 | 77* | 0.92
CCCC12CN3CC(C)(CN(C1)C3c1ccc(OC(C)C)cc1)C2=O (stereo unspecified) | 0.8 | 3 | 2 | 1 | 16 | -0.46
Cc1ccc(S(=O)(=O)Cc2c(C)noc2C)cc1 | 0.9 | 12 | 100* | 0 | 11 | -0.7
O=C1CCCCCN1Cc1ccccc1 | 1 | 4 | 35 | 0.6 | -3 | 0.33
CCOc1ncccc1C(=O)OCC(=O)c1ccc(Cl)s1 | 0.9 | 9 | 55* | 0.5 | 10 | 0.22
CCOC(=O)c1[nH]c2ccc(OC)cc2c1NS(=O)(=O)c1ccc(OC)cc1OC | 0.3 | 15 | 57* | 0.4 | 67* | -2.6
Cc1cc(S(=O)(=O)Nc2ccc(F)cc2)c(C)s1 | 0.5 | 8 | 84* | 0.2 | 51* | -0.52
CCOC(=O)c1ccc(N2C(=O)CC(N3CCC(Nc4ccc(F)cc4)CC3)C2=O)cc1 (stereo unspecified) | 0.8 | -7 | 22 | 0.8 | 19 | 0.43
CN1CCN(C(=O)c2ccc(C3SCC(=O)N3Cc3ccco3)cc2)CC1 (stereo unspecified) | 1 | 2 | 6 | 0.9 | 0 | -0.45
CCOc1ccccc1-c1nc(C(N)=O)c2[nH]c(=O)n(-c3cccc(C)c3)c2n1 | 0.4 | 15 | 48 | 0.5 | 64* | ·
Cc1nc(N2CCCC2)c2nnn(Cc3ccccc3Cl)c2n1 | 0.5 | · | 91* | 0.1 | 45 | 0.33
COc1ccc(C2=Nn3c(nnc3-c3cccnc3)SC2)cc1 | · | 3 | · | · | · | 0.47
CC1=C(C#N)C(NC(=O)C2CC2)(C(F)(F)F)C(=O)N1 (stereo unspecified) | 1.2 | 7 | -16 | 1.2 | -16 | -0.0072
Cc1n(CC(O)COCc2ccccc2)c2ccccc2[n+]1C (stereo unspecified) | 0.9 | -1 | -14 | 1.1 | 8 | ·
CCC(C)(c1ccc(C=O)s1)c1ccc(C=O)s1 | 0.5 | 4 | 28 | 0.7 | 52* | 0.067
CCn1nc(C)c(NS(=O)(=O)c2ccccc2)c1C | 0.9 | -3 | 85* | 0.2 | 11 | 1.4
CCCC(=O)C1=C(O)C(C(=O)OC)C(C)(C)CC1=Nc1cccc2ccccc12 (stereo unspecified) | · | 5 | · | · | · | -5
COc1ccccc1C1NC(c2ccccc2OC)C(C)C(=O)C1C (stereo unspecified) | 0.3 | 10 | 100* | 0 | 67* | -0.13
SMILES | CYP2C9 activ | Rev-RRE block | CYP2C19 inh | CYP2C19 act | CYP2C9 inhib | Cav32 inh
Cc1nn(C)c(C)c1Sc1ccc(Br)cc1 | 0.8 | 7 | 64* | 0.4 | 25 | -1.1
CCOC(=O)CSc1nc2c(c(=O)[nH]c(=O)n2C)n1CCc1ccccc1 | 0.9 | 5 | 16 | 0.8 | 7 | 0.039
CC(C)(C)OC(=O)N1CCN(C(=O)OCC2c3ccccc3-c3ccccc32)CC1C(=O)O (stereo unspecified) | · | · | · | · | · | 1.3
Cc1ccccc1Cc1c(C)nc2c(C(=O)NCc3ccco3)cnn2c1C | 0.1 | 4 | 56* | 0.4 | 87* | -5.2
CN=Cc1c(NC)nc2c(C)cccn2c1=O | 1 | -1 | -5 | 1 | -3 | 1.5
CN1CCN(S(=O)(=O)c2ccc(Br)c3nsnc23)CC1 | 1.2 | 1 | 24 | 0.8 | -17 | 1.2
CCOc1ccccc1N(CC(=O)Nc1cc(OC)ccc1OC)S(C)(=O)=O | 0.2 | 8 | 96* | 0 | 84* | 0.26
COc1ccc(CCN2C(=O)C3C4C=CC(C3C2=O)C2C(=O)N(CCc3ccc(OC)c(OC)c3)C(=O)C42)cc1OC (stereo unspecified) | 0.7 | 8 | 20 | 0.8 | 31 | -2.1
Cc1cc(N2C(=O)C3C4C=CC(C4)C3C2=O)ccc1Br (stereo unspecified) | 0.8 | 8 | 73* | 0.3 | 24 | 0.71
Cc1ccc(CNC(=O)c2ccc3c(c2)S(=O)(=O)c2ccccc2C3=O)o1 | · | · | · | · | · | 0.21
O=S(=O)(Cc1ccccc1)NCC1CCCO1 (stereo unspecified) | 1.1 | · | 8 | 0.9 | -8 | 1.3
O=C(c1cc(C2CC2)on1)N1CCN(c2ccccc2)CC1 | 0.5 | -4 | 91* | 0.1 | 52* | 0.74
O=C1CC(N2CCN(c3ccc(S(=O)(=O)N4CCOCC4)cc3)CC2)C(=O)N1Cc1ccccc1 (stereo unspecified) | 0.6 | 7 | 39 | 0.6 | 39 | 1.8
O=c1[nH]cn[nH]1 | · | · | · | · | · | -0.046
CC(Sc1nnc(-c2cccs2)n1Cc1ccccc1)C(=O)NCc1ccc2c(c1)OCO2 (stereo unspecified) | 0.2 | 2 | 48 | 0.5 | 85* | -4.4*
COc1cc(C(=O)Nc2sc3c(c2C(=O)NCc2ccco2)CCCC3)cc(OC)c1OC | 0.2 | -2 | 61* | 0.4 | 76* | -2
CN(C(=O)c1ccc(S(=O)(=O)NC2CCCC2)cc1)C1CCCCC1 | 0.9 | 4 | 12 | 0.9 | 13 | 0.86
CSc1ccccc1NC(=O)CN(Cc1ccc(Cl)cc1)S(C)(=O)=O | 0.7 | 10 | 16 | 0.8 | 30 | -2.8
Cc1cccc(Sc2c(C=O)c3ccccc3n2C)c1 | 0.2 | 20 | 81* | 0.2 | 77* | -0.97
CC(C)(C)c1ccc(/C=C/C(=O)NC2=NCCS2)cc1 | 1.1 | 7 | 15 | 0.8 | -13 | -0.038
CC(C)NC(=O)c1onc(CSc2ccc(Cl)cc2)c1C(=O)NC(C)C | · | · | · | · | · | -3.7
N#Cc1c(NC(=O)c2ccc(Cn3cc(Br)cn3)o2)sc2c1CCCCCC2 | 0.4 | 12 | 31 | 0.7 | 58* | -3.3
Cc1cc(C=C2C(=O)c3ccccc3C2=O)c(C)n1-c1ccccc1 | 0.6 | 17 | 30 | 0.7 | 38 | -4
